# Activity calls are given as the source filed them. The calls are words filed in the database; no cut-off is given here.
# Key:
# [1] = target: CDK8/Cyclin C (Homo sapiens, UniProt P49336); assay: Inhibition of CDK8/Cyclin C (unknown origin) using RBER-CHKtide as substrate in presence of [33P]gammaATP incubated for 60 mins by microplate scintillation counter analysis
# [2] = tested on: MV4-11; assay: Antiproliferative activity against human MV4-11 cells assessed as growth inhibition after 72 hrs by resazurin assay; format: functional
# Outline: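 MV4-11 cells kept at 37 °C with 5% CO2 in ATCC-recommended medium plus 10% FBS. In-house resazurin viability assay after 72 h exposure. GI50 reported as mean ± standard deviation from at least two replicates.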
# [3] = target: Protein kinase C theta (Homo sapiens) (UniProt Q04759); assay: Inhibition of PKC theta (unknown origin) assessed as residual activity at 1 uM relative to control
# Chain of Protein kinase C theta (Homo sapiens) (Q04759 whole entry, looked up): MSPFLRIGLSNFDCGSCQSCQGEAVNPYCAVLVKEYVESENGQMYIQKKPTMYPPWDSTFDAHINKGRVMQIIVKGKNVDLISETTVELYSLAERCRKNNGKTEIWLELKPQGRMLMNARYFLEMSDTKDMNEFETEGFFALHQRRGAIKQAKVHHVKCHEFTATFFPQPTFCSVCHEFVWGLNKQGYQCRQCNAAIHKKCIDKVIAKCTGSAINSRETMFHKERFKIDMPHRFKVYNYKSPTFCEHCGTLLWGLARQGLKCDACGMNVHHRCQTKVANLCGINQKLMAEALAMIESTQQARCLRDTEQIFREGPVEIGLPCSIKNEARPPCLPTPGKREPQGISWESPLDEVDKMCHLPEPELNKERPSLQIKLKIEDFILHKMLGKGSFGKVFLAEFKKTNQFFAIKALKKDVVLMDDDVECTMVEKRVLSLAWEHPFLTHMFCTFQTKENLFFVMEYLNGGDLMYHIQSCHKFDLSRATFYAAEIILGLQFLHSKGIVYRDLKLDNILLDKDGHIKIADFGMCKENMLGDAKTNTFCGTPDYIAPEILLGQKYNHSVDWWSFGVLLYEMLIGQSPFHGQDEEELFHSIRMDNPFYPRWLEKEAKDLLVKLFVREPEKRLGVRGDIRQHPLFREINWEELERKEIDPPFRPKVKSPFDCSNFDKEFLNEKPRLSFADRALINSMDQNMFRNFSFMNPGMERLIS
# [4] = target: Glycogen synthase kinase-3 beta (Homo sapiens) (UniProt P49841); assay: Inhibition of GSK3beta (unknown origin) assessed as residual activity at 1 uM relative to control
# Chain of Glycogen synthase kinase-3 beta (Homo sapiens) (P49841 whole entry, looked up): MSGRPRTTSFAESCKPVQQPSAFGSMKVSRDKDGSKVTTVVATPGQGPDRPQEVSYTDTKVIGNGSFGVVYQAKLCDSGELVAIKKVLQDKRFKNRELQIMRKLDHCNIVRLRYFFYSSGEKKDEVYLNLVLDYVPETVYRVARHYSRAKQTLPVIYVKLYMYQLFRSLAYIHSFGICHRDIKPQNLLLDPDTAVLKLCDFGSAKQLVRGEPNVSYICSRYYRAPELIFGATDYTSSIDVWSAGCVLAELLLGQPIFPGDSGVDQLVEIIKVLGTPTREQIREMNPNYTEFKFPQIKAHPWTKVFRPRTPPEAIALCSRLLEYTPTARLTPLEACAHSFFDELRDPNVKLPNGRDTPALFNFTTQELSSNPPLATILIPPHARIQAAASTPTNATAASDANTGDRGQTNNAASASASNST
# [5] = target: CDK9/cyclin T1 (Homo sapiens) (UniProt O60563+P50750); assay: Inhibition of CDK9/Cyclin T1 (unknown origin) assessed as residual activity at 1 uM relative to control; format: protein-complex assay
# [6] = target: Glycogen synthase kinase-3 alpha (Homo sapiens) (UniProt P49840); assay: Inhibition of GSK3alpha (unknown origin) assessed as residual activity at 1 uM relative to control
# Chain of Glycogen synthase kinase-3 alpha (Homo sapiens) (P49840 2-483 limits assumed): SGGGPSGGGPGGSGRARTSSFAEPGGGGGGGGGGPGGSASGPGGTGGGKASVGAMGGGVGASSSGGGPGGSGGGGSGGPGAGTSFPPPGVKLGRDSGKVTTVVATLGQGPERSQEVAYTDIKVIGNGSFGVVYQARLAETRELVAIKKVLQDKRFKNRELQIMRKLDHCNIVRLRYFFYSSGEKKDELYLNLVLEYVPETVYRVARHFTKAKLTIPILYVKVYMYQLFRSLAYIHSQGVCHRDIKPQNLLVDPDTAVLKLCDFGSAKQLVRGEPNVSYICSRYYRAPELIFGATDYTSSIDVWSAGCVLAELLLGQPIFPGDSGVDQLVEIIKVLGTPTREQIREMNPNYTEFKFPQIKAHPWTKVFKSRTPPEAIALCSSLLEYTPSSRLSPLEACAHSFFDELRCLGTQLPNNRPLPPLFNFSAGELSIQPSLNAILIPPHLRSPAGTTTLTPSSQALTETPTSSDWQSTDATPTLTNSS
# [7] = target: Cyclin-dependent kinase 1/cyclin B1 (Homo sapiens) (UniProt P06493+P14635); assay: Inhibition of CDK1/Cyclin B (unknown origin) assessed as residual activity at 1 uM relative to control; format: protein-complex assay
# Chain of Cyclin-dependent kinase 1/cyclin B1 (Homo sapiens) (P06493 whole entry, looked up): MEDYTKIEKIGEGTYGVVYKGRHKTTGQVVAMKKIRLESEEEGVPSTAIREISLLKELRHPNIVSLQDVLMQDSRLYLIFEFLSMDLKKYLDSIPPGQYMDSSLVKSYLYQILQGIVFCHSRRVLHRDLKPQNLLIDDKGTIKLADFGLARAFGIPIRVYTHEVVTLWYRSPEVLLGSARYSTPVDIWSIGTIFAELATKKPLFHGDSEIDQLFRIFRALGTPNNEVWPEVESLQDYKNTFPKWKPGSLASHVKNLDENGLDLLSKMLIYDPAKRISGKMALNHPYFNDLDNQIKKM
# Chain of Cyclin-dependent kinase 1/cyclin B1 (Homo sapiens) (P14635 whole entry, looked up): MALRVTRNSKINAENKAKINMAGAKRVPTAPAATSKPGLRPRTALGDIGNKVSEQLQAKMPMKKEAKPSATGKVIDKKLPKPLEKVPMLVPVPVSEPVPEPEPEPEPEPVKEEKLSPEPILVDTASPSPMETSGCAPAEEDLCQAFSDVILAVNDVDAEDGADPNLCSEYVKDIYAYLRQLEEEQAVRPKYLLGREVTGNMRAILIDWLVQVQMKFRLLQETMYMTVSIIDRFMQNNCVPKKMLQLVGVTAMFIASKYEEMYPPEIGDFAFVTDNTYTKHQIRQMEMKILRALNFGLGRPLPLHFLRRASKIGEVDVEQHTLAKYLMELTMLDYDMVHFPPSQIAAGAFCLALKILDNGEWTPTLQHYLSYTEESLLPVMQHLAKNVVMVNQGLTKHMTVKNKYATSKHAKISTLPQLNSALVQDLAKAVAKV
# [8] = AUC in Sprague-Dawley rat at 20 mg/kg, po measured upto 24 hrs by LC/MS/MS analysis; format: ADME, organism-based; design: route oral, dose 20 mg/kg, time <=24; conditions: in vivo
# [9] = AUC in Sprague-Dawley rat at 5 mg/kg, iv measured upto 24 hrs by LC/MS/MS analysis; format: ADME, organism-based; design: route intravenous, dose 5 mg/kg, time <=24; conditions: in vivo
# [10] = Tmax in BALB/c mouse at 2 mg/kg, iv measured upto 24 hrs by LC/MS/MS analysis; format: ADME, organism-based; conditions: in vivo
# [11] = Clearance in BALB/c mouse at 2 mg/kg, iv measured upto 24 hrs by LC/MS/MS analysis; format: ADME, organism-based; conditions: in vivo
# [12] = Half life in BALB/c mouse at 10 mg/kg, po measured upto 24 hrs by LC/MS/MS analysis; format: ADME, organism-based; conditions: in vivo
# [13] = AUC in BALB/c mouse at 10 mg/kg, po measured upto 24 hrs by LC/MS/MS analysis; format: ADME, organism-based; design: route oral, dose 10 mg/kg, time <=24; conditions: in vivo
# [14] = Cmax in BALB/c mouse at 2 mg/kg, iv measured upto 24 hrs by LC/MS/MS analysis; format: ADME, organism-based; design: route intravenous, dose 2 mg/kg, time <=24; conditions: in vivo
# [15] = Tmax in Sprague-Dawley rat at 5 mg/kg, iv measured upto 24 hrs by LC/MS/MS analysis; format: ADME, organism-based; conditions: in vivo
# [16] = Half life in Sprague-Dawley rat at 20 mg/kg, po measured upto 24 hrs by LC/MS/MS analysis; format: ADME, organism-based; conditions: in vivo
# [17] = Tmax in BALB/c mouse at 10 mg/kg, po measured upto 24 hrs by LC/MS/MS analysis; format: ADME, organism-based; conditions: in vivo
# [18] = Half life in BALB/c mouse at 2 mg/kg, iv measured upto 24 hrs by LC/MS/MS analysis; format: ADME, organism-based; conditions: in vivo
# [19] = Oral bioavailability in Sprague-Dawley rat at 20 mg/kg measured upto 24 hrs by LC/MS/MS analysis; format: ADME, organism-based; conditions: in vivo
# [20] = Cmax in Sprague-Dawley rat at 20 mg/kg, po measured upto 24 hrs by LC/MS/MS analysis; format: ADME, organism-based; design: route oral, dose 20 mg/kg, time <=24; conditions: in vivo
# [21] = Cmax in BALB/c mouse at 10 mg/kg, po measured upto 24 hrs by LC/MS/MS analysis; format: ADME, organism-based; design: route oral, dose 10 mg/kg, time <=24; conditions: in vivo
# [22] = Volume of distribution at steady state in BALB/c mouse at 2 mg/kg, iv measured upto 24 hrs by LC/MS/MS analysis; format: ADME, organism-based; conditions: in vivo, read-out: Vdss
# [23] = Cmax in Sprague-Dawley rat at 5 mg/kg, iv measured upto 24 hrs by LC/MS/MS analysis; format: ADME, organism-based; design: route intravenous, dose 5 mg/kg, time <=24; conditions: in vivo
# [24] = Volume of distribution at steady state in Sprague-Dawley rat at 5 mg/kg, iv measured upto 24 hrs by LC/MS/MS analysis; format: ADME, organism-based; conditions: in vivo, read-out: Vdss
# [25] = Clearance in Sprague-Dawley rat at 5 mg/kg, iv measured upto 24 hrs by LC/MS/MS analysis; format: ADME, organism-based; conditions: in vivo
# [26] = Half life in Sprague-Dawley rat at 5 mg/kg, iv measured upto 24 hrs by LC/MS/MS analysis; format: ADME, organism-based; conditions: in vivo
# [27] = Tmax in Sprague-Dawley rat at 20 mg/kg, po measured upto 24 hrs by LC/MS/MS analysis; format: ADME, organism-based; conditions: in vivo
# [28] = Oral bioavailability in BALB/c mouse at 10 mg/kg measured upto 24 hrs by LC/MS/MS analysis; format: ADME, organism-based; conditions: in vivo
# [29] = AUC in BALB/c mouse at 2 mg/kg, iv measured upto 24 hrs by LC/MS/MS analysis; format: ADME, organism-based; design: route intravenous, dose 2 mg/kg, time <=24; conditions: in vivo
# Chain of CDK8/Cyclin C (P49336 whole entry): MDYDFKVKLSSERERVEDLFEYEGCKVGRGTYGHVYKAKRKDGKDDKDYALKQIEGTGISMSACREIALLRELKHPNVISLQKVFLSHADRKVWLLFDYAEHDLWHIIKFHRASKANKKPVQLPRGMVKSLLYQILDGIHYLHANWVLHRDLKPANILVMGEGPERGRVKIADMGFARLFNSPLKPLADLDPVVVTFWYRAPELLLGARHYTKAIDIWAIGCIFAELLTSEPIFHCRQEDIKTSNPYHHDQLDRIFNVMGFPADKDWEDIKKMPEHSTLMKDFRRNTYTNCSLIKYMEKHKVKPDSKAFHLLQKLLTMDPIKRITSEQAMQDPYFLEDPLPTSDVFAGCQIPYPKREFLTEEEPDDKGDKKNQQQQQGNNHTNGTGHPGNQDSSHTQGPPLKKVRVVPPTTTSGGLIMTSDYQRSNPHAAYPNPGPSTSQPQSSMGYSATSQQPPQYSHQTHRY
# Chain of CDK8/Cyclin C (P24863 whole entry, further chain): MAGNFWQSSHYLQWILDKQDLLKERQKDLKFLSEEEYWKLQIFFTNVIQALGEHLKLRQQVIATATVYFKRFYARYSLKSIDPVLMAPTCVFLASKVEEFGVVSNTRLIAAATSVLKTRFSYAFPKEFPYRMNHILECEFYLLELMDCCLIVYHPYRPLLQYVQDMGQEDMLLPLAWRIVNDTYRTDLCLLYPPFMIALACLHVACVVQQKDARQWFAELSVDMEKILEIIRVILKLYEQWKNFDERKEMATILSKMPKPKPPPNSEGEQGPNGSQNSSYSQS
smiles,measurement,setting,value
Cc1ccc(-c2cncc(Cl)c2N2CCC3(CCNC3=O)CC2)s1,Ki,[1],10 nM
same,GI50,[2],650 nM
O=C1NCCC12CCN(c1c(Cl)cncc1-c1ccc(CN3CCOCC3)s1)CC2,Ki,[1],32 nM
same,GI50,[2],2960 nM
CC(=O)c1sccc1-c1cncc(Cl)c1N1CCC2(CCNC2=O)CC1,Ki,[1],4660 nM
same,GI50,[2],> 100000 nM
CCOCOCc1ccc(-c2cncc(Cl)c2N2CCC3(CCNC3=O)CC2)o1,Ki,[1],36 nM
same,GI50,[2],2970 nM
O=C1NCCC12CCN(c1c(Cl)cncc1-c1ccc(Cl)s1)CC2,Ki,[1],14 nM
same,GI50,[2],560 nM
CC(C)(C)OC(=O)N1CCN(Cc2ccc(-c3cncc(Cl)c3N3CCC4(CCNC4=O)CC3)s2)CC1,Ki,[1],46 nM
same,GI50,[2],5150 nM
O=C1NCCC12CCN(c1c(Cl)cncc1-c1ccc(CN3CCCCC3)s1)CC2,Ki,[1],106 nM
same,GI50,[2],4010 nM
O=C1NCCC12CCN(c1c(Cl)cncc1-c1cnn(C(F)F)c1)CC2,Ki,[1],93 nM
same,GI50,[2],6140 nM
O=C1NCCC12CCN(c1c(Cl)cncc1-c1ccoc1)CC2,Ki,[1],42 nM
same,GI50,[2],750 nM
O=C1NCCC12CCN(c1c(Cl)cncc1-c1ccc(-c3ccccc3)s1)CC2,Activity,[3],inactive
same,Activity,[4],74%
same,Ki,[1],5 nM
same,GI50,[2],960 nM
same,Activity,[5],inactive
same,Activity,[6],62%
same,Activity,[7],inactive
O=C1NCCC12CCN(c1c(Cl)cncc1-c1ccc(CN3CCCC3)s1)CC2,Ki,[1],132 nM
same,GI50,[2],3370 nM
O=C1NCCC12CCN(c1c(Cl)cncc1-c1ccco1)CC2,Ki,[1],26 nM
same,GI50,[2],940 nM
O=C1NCCC12CCN(c1c(Cl)cncc1-c1cccs1)CC2,Ki,[1],10 nM
same,GI50,[2],480 nM
O=Cc1cc(-c2cncc(Cl)c2N2CCC3(CCNC3=O)CC2)cs1,Ki,[1],52 nM
same,GI50,[2],730 nM
Cn1ncc2cc(-c3cnc(N)c(Cl)c3N3CCC4(CCNC4=O)CC3)ccc21,GI50,[2],50 nM
Cc1cc(-c2cncc(Cl)c2N2CCC3(CCNC3=O)CC2)sc1C=O,Ki,[1],119 nM
same,GI50,[2],2530 nM
O=C1NCCC12CCN(c1c(Cl)cncc1-c1ccsc1)CC2,Ki,[1],18 nM
same,GI50,[2],190 nM
CC(=O)c1ccc(-c2cncc(Cl)c2N2CCC3(CCNC3=O)CC2)s1,Ki,[1],66 nM
same,GI50,[2],1440 nM
Cc1csc(-c2cncc(Cl)c2N2CCC3(CCNC3=O)CC2)c1,Ki,[1],10 nM
same,GI50,[2],650 nM
O=C1NCCC12CCN(c1c(Cl)cncc1-c1cc[nH]c1)CC2,Ki,[1],14 nM
same,GI50,[2],1050 nM
Cn1cccc1-c1cncc(Cl)c1N1CCC2(CCNC2=O)CC1,Ki,[1],30 nM
same,GI50,[2],900 nM
Cc1ccc(-c2cncc(Cl)c2N2CCC3(CCNC3=O)CC2)o1,Ki,[1],22 nM
same,GI50,[2],4950 nM
O=Cc1ccc(-c2cncc(Cl)c2N2CCC3(CCNC3=O)CC2)s1,Ki,[1],67 nM
same,GI50,[2],750 nM
O=C1NCCC12CCN(c1c(Cl)cncc1-c1cn[nH]c1)CC2,Ki,[1],254 nM
same,GI50,[2],8520 nM
O=Cc1cscc1-c1cncc(Cl)c1N1CCC2(CCNC2=O)CC1,Ki,[1],845 nM
same,GI50,[2],27100 nM
O=Cc1sccc1-c1cncc(Cl)c1N1CCC2(CCNC2=O)CC1,Ki,[1],1750 nM
same,GI50,[2],28700 nM
O=Cc1cc(-c2cncc(Cl)c2N2CCC3(CCNC3=O)CC2)co1,Ki,[1],185 nM
same,GI50,[2],5150 nM
Cc1ccsc1-c1cncc(Cl)c1N1CCC2(CCNC2=O)CC1,Ki,[1],8 nM
same,GI50,[2],910 nM
O=Cc1ccc(-c2cncc(Cl)c2N2CCC3(CCNC3=O)CC2)o1,Ki,[1],82 nM
same,GI50,[2],5190 nM
Cn1cc(-c2cncc(Cl)c2N2CCC3(CCNC3=O)CC2)cn1,Ki,[1],230 nM
same,GI50,[2],5530 nM
Nc1ncc(-c2cc3ccccc3s2)c(N2CCC3(CCNC3=O)CC2)c1Cl,AUC at 24 h,[8],19.5 µM·h
same,AUC at 24 h,[9],18.4 µM·h
same,Tmax,[10],3 min
same,clearance,[11],33.3 mL/min/kg
same,half-life,[12],1.67 h
same,AUC at 24 h,[13],3.4 µM·h
same,Cmax,[14],4.96 µM
same,Tmax,[15],9 min
same,half-life,[16],10.1 h
same,Tmax,[17],0.18 h
same,half-life,[18],0.88 h
same,bioavailability,[19],26%
same,Ki,[1],7 nM
same,GI50,[2],160 nM
same,Cmax,[20],1.35 µM
same,Cmax,[21],1.68 µM
same,Vd,[22],1.6 L/kg
same,Cmax,[23],11.1 µM
same,Vd,[24],1.32 L/kg
same,clearance,[25],13.2 mL/min/kg
same,half-life,[26],4.41 h
same,Tmax,[27],5 h
same,bioavailability,[28],28%
same,AUC at 24 h,[29],2.4 µM·h
